High-throughput results from PubChem.
Rtt109 Vps75 – inhibitors of Candida albicans Rtt109/Vps75 histone acetyltransferase; Q5AAJ8; purified Rtt109/Vps75, ThioGlo CoA-SH fluorescence, 4 h; inhibition, % at 34.9 µM; 330,000 tested, 0.16% active; AID 540336;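 active = inhibition of at least 50% in every replicate; inconclusive = best replicate reaches 50% inhibition but some replicates fall short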
ALR inh – blocks human ALR sulfhydryl oxidase activity; P55789; purified ALR, DTT oxidation, H2O2 HRP-luminol luminescence; inhibition, % (concentration not given with the values); 290,000 tested, 3.8% active;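 active = mean replicate inhibition above about 79%, with every replicate also reaching it, limit read from the data; inconclusive = only one of the two criteria met; inactive = mean below limit and not every replicate reaching it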
Target sequence (P55789 whole entry, looked up): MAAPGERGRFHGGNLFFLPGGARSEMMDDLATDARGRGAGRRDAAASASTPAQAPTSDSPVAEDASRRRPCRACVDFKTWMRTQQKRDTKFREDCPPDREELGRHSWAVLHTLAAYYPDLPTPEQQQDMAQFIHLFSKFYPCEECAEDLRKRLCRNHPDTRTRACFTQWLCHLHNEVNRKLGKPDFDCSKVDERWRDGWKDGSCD
FAS-TE inh – inhibitors of human fatty acid synthase thioesterase domain. inhibition, % at 15 µM. 360,000 tested, 0.67% active. recombinant FAS-TE, OMFH fluorogenic substrate, fluorescence endpoint. P49327. AID 602261;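 active = compounds whose normalised, plate-corrected inhibition of enzyme fluorescence in the single-dose primary screen is 50% or more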;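 note: 0% = DMSO with enzyme and 100% = substrate without enzyme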
HDAC3 inh – blocks human histone deacetylase 3; inhibition, % at 8.3 µM; 320,000 tested, 0.15% active; O15379; recombinant HDAC3, fluorogenic peptide/trypsin coupled, fluorescence; AID 2718; in the data active = inhibition above about 26%, passing the limit was not always enough; inconclusive = no clear call, values can overlap the other calls
Target sequence (O15379 whole entry, looked up): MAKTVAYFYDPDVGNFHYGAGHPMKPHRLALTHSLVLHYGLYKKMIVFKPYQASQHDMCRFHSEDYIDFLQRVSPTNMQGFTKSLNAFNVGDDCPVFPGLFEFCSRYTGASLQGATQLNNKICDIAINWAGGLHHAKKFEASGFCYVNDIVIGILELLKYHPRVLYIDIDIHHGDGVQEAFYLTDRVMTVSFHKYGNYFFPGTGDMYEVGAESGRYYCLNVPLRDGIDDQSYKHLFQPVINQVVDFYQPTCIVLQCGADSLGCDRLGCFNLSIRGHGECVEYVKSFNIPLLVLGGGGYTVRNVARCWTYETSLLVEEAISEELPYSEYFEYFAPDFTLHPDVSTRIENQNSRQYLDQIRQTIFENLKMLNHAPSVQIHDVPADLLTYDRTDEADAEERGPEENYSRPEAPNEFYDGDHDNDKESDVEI
M18AAP inhibitor – PfM18AAP enzyme inhibition; recombinant PfM18AAP, H-Glu-NHMec fluorogenic cleavage; inhibition, % at 7.35 µM; 290,000 tested, 1.2% active; AID 1822;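 active = inhibition above the campaign mean inhibition over all tested compounds plus 3 SD, cut at about 28% in these data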;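 note: 0% = plate median of test compound wells and 100% = 2 mM ZnCl2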
UCH37 inh – blocks the human deubiquitinase UCH37; inhibition, % (no concentration beside the values); 330,000 tested, 0.33% active; purified proteasome/UCH37, Ub-AMC cleavage fluorescence; Q9Y5K5;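 active = mean inhibition over replicate wells above about 20%, limit read from the data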;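 note: 0% = compound-free wells with enzyme and 100% = wells lacking proteasome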
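assay system = human UCH37 enzyme supplied as purified proteasome complex | amount = proteasome at 0.15 nM in the dispensed enzyme solution | schedule = 30 min compound-proteasome preincubation then 25 min substrate reaction, room temperature | measured by = fluorescence, ex 355 nm, em 460 nm | benchmarks = no-proteasome wells (full inhibition) and compound-free wells (no inhibition)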
Active calls of the source: *; i = inactive; ? = inconclusive; . = not tested or not shown. Compounds with a hit are over-represented: about 4.6% of the library has one in this group of screens.

SMILES	Rtt109 Vps75	ALR inh	FAS-TE inh	HDAC3 inh	M18AAP inhibitor	UCH37 inh
CC(=O)Nc1ccc(NC(=O)CSc2ncc(C(=O)Nc3ccc(F)cc3)c(=O)n2C)cc1	9	99*	-8	2	.	-4
Cc1ccc(C)c(NC(=S)N2CCN(c3cccc(C(F)(F)F)c3)CC2)c1	1	-14	6	-9	-5	3
O=C1CNC(=S)N1CCc1ccc(O)c(O)c1	.	100*	-6	-10	69*	1
Nc1nonc1-n1nnc(C(=O)NN=Cc2ccccc2F)c1CN1CCc2ccccc21	.	.	.	.	.	5
COc1cc(C=NNC(=O)c2cccs2)ccc1O	.	.	.	.	.	4
Cc1cc(OCC(=O)NCCN2CCOCC2)cc(C)c1Cl	-2	1	-2	4	1	2
Cc1noc(NC(=O)c2ccc(F)cc2)c1C#N	12	-5	-8	7	-16	-1
CCOC(=O)c1ccc(NC(=O)CCC(=O)NCc2ccco2)cc1	-3	1	-5	19	-3	1
COc1ccc(-c2nc(CSCC(=O)NCc3ccc4c(c3)OCO4)c(C)o2)cc1	4	-5	-4	?	1	2
CC1(C)OC(c2ccccc2)=C/C(=C\C=NNC(=O)c2ccncc2)O1	.	.	.	.	.	13
COC(=O)c1ccc(S(=O)(=O)N2CCN(CCO)CC2)n1C	4	-4	-3	-7	-9	3
CCOC(=O)c1c(NC(C)=O)sc2c(OC)c(Br)ccc12	1	-2	-1	-2	11	5
Cc1ccc(NS(=O)(=O)c2ccc(N3CCN(c4ccc(O)cc4)CC3)c([N+](=O)[O-])c2)c(C)c1	8	4	9	-2	27	-17
COc1cc(SC)ccc1C(=O)Nc1c(Cl)cncc1Cl	-7	77*	4	5	1	0
C[C@@H]1O[C@@H](Oc2c(-c3ccc(O)c(O)c3)oc3cc(O)cc(O)c3c2=O)[C@H](O)[C@H](O)[C@H]1O	16	99*	-2	13	.	2
Fc1ccccc1-c1n[nH]c(=S)n1CC1CCCO1 (stereo unspecified)	4	9	-5	-5	32*	2
CC(C)(C)N1C(=O)c2ccc(C(=O)Nc3ccc(O)cc3)cc2C1=O	-8	98*	2	14	5	4
O=C(CCC(=O)Nc1cccc2ccccc12)NN=Cc1ccco1	.	.	.	.	.	0
O=C(OCc1ccccc1)N1CCC2CC1c1cc(N3CCN(C(=S)NCCc4ccccc4)CC3)ccc12 (stereo unspecified)	.	.	25	.	.	.
O=C(CSc1nnc(CNC(=O)c2ccccc2F)o1)c1ccc(Cl)cc1	18	99*	1	?	-2	2
O=C1NN(c2ccc(F)c(Cl)c2)C(=O)/C1=C\c1cccc(OC(=O)c2cccs2)c1	84*	-9	12	7	-23	8
O=C(NNc1nc2c(F)cccc2s1)c1cc(=O)c2ccccc2o1	-2	.	11	1	30*	.
Cc1ccc(S(=O)(=O)Nc2ccc(N3CCCCC3)cc2)cc1	0	98*	1	-5	0	1
CN(C)c1ccc(CN(C(=O)c2ccco2)C2CCS(=O)(=O)C2)cc1 (stereo unspecified)	-19	82*	-7	-3	20	0
CCc1cc(CC)c(C=NNC(N)=O)c(CC)c1C=NNC(N)=O	.	.	.	.	.	3
SMILES	Rtt109 Vps75	ALR inh	FAS-TE inh	HDAC3 inh	M18AAP inhibitor	UCH37 inh
COc1cc(C=Nn2c(C)nnc2C)cc(OC)c1OC	.	.	.	.	.	3
CCC(=O)N(C)CCc1cc2c(c(OC)c1C=NNC(=O)c1ccc(Br)cc1)OCO2	.	.	.	.	.	4
O=C(O)/C(=C\c1ccco1)NC(=O)c1ccccc1	1	97*	-9	4	6	2
CC(=O)c1ccc(S(=O)(=O)Nc2ccc(N3CCOCC3)cc2)cc1	2	34	0	10	11	1
CCCc1c(C(=O)NN=Cc2cccc3ccccc23)nnn1-c1nonc1N	.	.	.	.	.	0
O=C(NC(=S)NNC(=O)c1cccs1)c1ccccc1	-2	99*	-2	-2	11	10
COc1ccc(N2CCN(C(=O)CCNS(=O)(=O)c3ccccc3)CC2)cc1	-3	98*	0	-3	5	1
O=C(O)COc1ccc(C=NNc2nc(Nc3ccccc3)nc(N3CCCCC3)n2)cc1	.	.	.	.	.	4
O=C(NNC(=O)c1cccs1)c1ccc(Cl)c([N+](=O)[O-])c1	-7	2	5	1	-11	21*
Oc1ccc(/C=N/NC(=S)NC2CC3CCC2C3)cc1 (stereo unspecified)	6	99*	21	17	-2	.
CCOc1cccc(/C=N/NC(=O)c2ccc3c(c2)OCCO3)c1O	7	90*	4	1	-3	.
O=C(CN1C(=O)NC2NC(=O)NC21)NN=Cc1ccccc1F (stereo unspecified)	.	.	.	.	.	3
CCN(CCCNc1ncnc2nc[nH]c12)c1cccc(C)c1	4	99*	-38	5	6	0
Cc1ccccc1Nc1c(-c2ccc(N3CCOCC3)cc2)nc2ncccn12	17	98*	-4	7	6	-1
CCS(=O)(=O)NCC(c1ccco1)N1CCN(c2ccccc2)CC1 (stereo unspecified)	2	93*	-9	-3	4	-1
Cc1ccc(NC(=O)NN2CCOCC2)cc1	2	-4	-1	1	1	1
O=C(COC(=O)c1ccc(Br)o1)Nc1ncc([N+](=O)[O-])s1	5	97*	2	5	.	4
CC(C)n1c(N=Cc2c[nH]c3ccccc23)nc2ccccc21	.	.	.	.	.	1
COC(=O)c1c(SCc2cccc3ccccc23)nc(=O)[nH]c1C	-2	99*	-2	2	-1	1
COCCNC(=O)Nc1ccc2c(c1)N(C)C(=O)c1ccccc1S2	-11	96*	-2	-4	-2	4
NC(=O)Cc1nc(-c2ccc(Br)cc2)cs1	-4	0	-9	-1	-6	1
CCN(CCCNC(=O)CCn1c(=O)[nH]c2ccccc2c1=O)c1ccccc1	2	98*	-9	?	2	5
CCSc1nnc(NC(=O)C2CCCN(S(=O)(=O)c3cnc[nH]3)C2)s1 (stereo unspecified)	-1	93*	-7	5	2	4
NCC12CC3CC(C1)CC(CN)(C3)C2	5	-4	-9	8	7	5
CCN(Cc1ccccc1)c1ccc(C=NN=C(N)N)cc1	.	.	.	.	.	-149
O=C(Nc1ccc(-c2n[nH]c(=S)o2)cc1)c1ccccc1Br	-19	86*	2	3	2	5
Nc1cccc(-c2nc3ccc(N)cc3s2)c1	-17	99*	-4	-99	5	i
Cc1cccc(CSC2=NCCN2C(=O)c2ccc(Br)o2)c1	-5	95*	24	0	-5	5
Cc1ccn2c(C(=O)NN=Cc3ccccc3[N+](=O)[O-])c(C)nc2c1	.	.	.	.	.	14
